# Compound activity deposited in PubChem BioAssay by several laboratories.
# ABCG2 inh = ABCG2 efflux pump inhibitors, primary screen, multiplex with ABCB1, IgMXP3 cells, flow cytometry; Broad substrate specificity ATP-binding cassette transporter ABCG2 (Homo sapiens), Q9UNQ0; JC-1 efflux; inhibition, % at 6.6 µM; 190,000 tested, 0.1% active; AID 1325, 2008;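 active means inhibition above 80%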;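 further: 0% = DMSO and 100% = nicardipine control wells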
#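 Times: 10 min at 25 °C | Test system: Two drug-resistant human cell lines, ABCG2 and ABCB1 | Quantity: 3 million cells/mL final, two lines in 1:1 ratio | Signal: Flow cytometry, 530 nm JC-1 signal | Dosing: Compound at 6.6 µM | Controls: Nicardipine and DMSO wells | Reagent: JC-1 as fluorescent efflux pump substrate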
# KCC2 mod = KCC2 cotransporter modulators, thallium flux, primary screen, cell-based, HEK293 KCC2, FluoZin-2 fluorescence, MLSMR; KCC2 cells, thallium flux FluoZin-2 fluorescence; B-score of Tl+ flux slope (higher = more flux/activation; lower = inhibition) at 10 µM; Solute carrier family 12 member 5 (Homo sapiens), Q9H2X9; 190,000 tested, 2.2% active; AID 1456, 2008;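 active means thallium flux slope and its plate-corrected score both differing from the plate sample mean at a set confidence after two filtering rounds, in either direction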;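 further: slope of fluorescence scaled to starting intensity during 10 to 20 s after thallium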
# PMI activator = activators of human PMI, primary screen, biochemical, fluorescence intensity, near-Km mannose 6-phosphate; Mannose-6-phosphate isomerase (Homo sapiens), P34949; purified human PMI, coupled resazurin fluorescence, 20 min; stronger effect = higher value; 1 = vehicle control, 0 substrate-free wells; activation factor at 20 µM; 190,000 tested, 0.005% active; AID 1214, 2008;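 active means activation factor of 2 or more at 20 µM, relative to plate controls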
# Target sequence (P34949 whole entry, looked up): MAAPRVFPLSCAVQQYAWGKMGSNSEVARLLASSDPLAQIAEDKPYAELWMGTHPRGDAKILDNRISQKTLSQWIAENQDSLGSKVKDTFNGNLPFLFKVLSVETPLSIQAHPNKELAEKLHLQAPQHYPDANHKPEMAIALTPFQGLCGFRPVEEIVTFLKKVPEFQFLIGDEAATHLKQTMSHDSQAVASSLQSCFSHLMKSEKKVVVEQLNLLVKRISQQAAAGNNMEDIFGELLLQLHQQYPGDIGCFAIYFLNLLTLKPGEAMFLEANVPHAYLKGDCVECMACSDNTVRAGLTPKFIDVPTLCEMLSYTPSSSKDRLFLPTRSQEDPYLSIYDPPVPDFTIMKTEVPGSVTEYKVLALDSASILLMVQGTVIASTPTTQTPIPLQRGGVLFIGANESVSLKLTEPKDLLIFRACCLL
# ROMK mod = ROMK potassium channel modulators, primary screen, cell-based, thallium flux, MLSMR library; ATP-sensitive inward rectifier potassium channel 1 (Homo sapiens), P48048; 130,000 tested, 2% active; AID 1918, 2009; Tet-inducible ROMK, thallium flux fluorescence; actives lie on both sides; B-score at 10 µM;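 active means signal ratio slope over the read window, or its plate-corrected B-score, at least 3 SD from the plate mean, either direction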;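 further: B-score of the F/F0 ratio slope over 7 to 12 s after thallium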
# PMI act satM6P = human PMI activators, high substrate, primary screen, biochemical, fluorescence intensity, near-saturating mannose 6-phosphate | activation factor at 20 µM | 190,000 tested, 0.34% active | Mannose-6-phosphate isomerase (Homo sapiens), P34949 | coupled PMI enzyme assay, resazurin fluorescence, 20 min; stronger effect = higher value; 1 = untreated enzyme, 0 = substrate-free blank | AID 1216, 2008;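 active means activation factor of 2 or more at 20 µM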
#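 Test system – human PMI in coupled enzyme assay · Timing – 20 min incubation at room temperature · Detection – Diaphorase-driven resazurin-to-resorufin fluorescence, excitation 544, emission 590 nm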
# ABCB1 block = ABCB1 efflux pump inhibitors, primary screen, cell-based, multiplex, flow cytometry, ABCG2 counter-screen | ATP-dependent translocase ABCB1 (Homo sapiens), P08183 | inhibition, % at 6.6 µM | CCRF-Adr cells, JC-1 efflux | AID 1326, 2008 | 190,000 tested, 0.067% active; in the data active means inhibition above about 40%;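 further: 0% = vehicle and 100% = reference inhibitor; higher value means more JC-1 retained so stronger ABCB1 efflux block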
# KCC2 sec1 = KCC2 modulators in sodium-free buffer, confirmation, cell-based, HEK293 KCC2, thallium flux, secondary assay. shares compounds with KCC2 mod. normalised thallium flux (F/F0 slope) at 10 µM. 3,700 tested, 15% active. FluoZin2 fluorescence; stronger effect = higher value;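 active means thallium flux slope above the same plate's solvent-only control mean plus 3 SD; inconclusive means the two replicate wells disagree; inactive means no significant difference from solvent-only control wells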
# KCC2 bumet counter = thallium flux persisting under bumetanide in KCC2 cells, confirmation, counter-screen for KCC2 modulator project, cell-based, HEK293 KCC2, FluoZin2, secondary assay 3 | shares compounds with KCC2 mod | HEK293-KCC2 + bumetanide/ouabain; stronger effect = higher value | normalized thallium flux at 10 µM | 3,700 tested, 49% active | AID 1714, 2009;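 active means thallium entry rate above the same plate's blocked-transporter control wells by more than 3 SD; inconclusive means the two repeat wells disagree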;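 further: raw slope of fluorescence over initial fluorescence between 10 and 20 s after thallium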
# KCC2 sec2 = KCC2 modulators without ouabain present, confirmation, cell-based, HEK293 KCC2, thallium flux, FluoZin2, secondary assay 2; 3,700 tested, 23% active; thallium flux FluoZin2 fluorescence; actives lie on both sides; F/F0 rise rate, 10–20 s post-thallium; shares compounds with KCC2 mod; AID 1715, 2009; normalized thallium flux at 10 µM;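 active means thallium flux slope more than 3 SD above or below the plate's solvent-only control mean, mostly below; inconclusive means the two repeat wells disagreed; inactive means no significant shift from solvent-only controls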;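 further: raw slope with 0.1% DMSO as baseline and bumetanide as block control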
# HEK counter1 = thallium flux modulation in parental HEK cells, confirmation, counter-screen for KCC2 modulator project, cell-based, counterscreen 1. thallium flux rate (normalised fluorescence) at 10 µM. 3,700 tested, 46% active. AID 1716, 2009. shares compounds with KCC2 mod. HEK293 parental cells, thallium flux FluoZin2, ouabain; baseline-ratio fluorescence slope, 10–20 s after thallium;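 active means thallium flux rate significantly above the same plate's solvent-only control wells, beyond their mean plus 3 SD; inconclusive means the two replicate wells gave conflicting results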
# KCC2 retest ouab = KCC2 inhibitors and activators, ouabain retest, confirmation, HEK-KCC2 cells; 3,700 tested, 48% active; raw Tl+ flux slope (below DMSO = inhibition, above = activation) at 10 µM; HEK293-KCC2, thallium flux FluoZin2 fluorescence; bidirectional: low = inhibitor, high = activator; shares compounds with KCC2 mod;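 active means thallium flux slope beyond 3 SD from same-plate DMSO control mean in most replicates, usually higher, sometimes lower; inconclusive means repeat tests gave conflicting results; inactive means no significant difference from controls in most replicates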;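 further: slope of initial-normalized fluorescence between seconds 10 and 20 after thallium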
# HEK counter2 = native HEK Tl+ uptake effects, second counter-screen – HEK cells, counterscreen 2, counter-screen for KCC2 modulator project, confirmation; shares compounds with KCC2 mod; HEK293 parental, thallium flux FluoZin-2 fluorescence slope; thallium flux slope at 10 µM; 3,700 tested, 33% active; AID 1718, 2009;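 active means thallium flux slope above the same plate's solvent-control mean plus 3 SD in both duplicate wells; inconclusive means duplicate wells that disagreed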;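 further: run without ouabain in cells lacking the KCC2 cotransporter; slope of fluorescence scaled to its starting value between 10 and 20 s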
# Active calls of the source: *; ? = inconclusive; . = not tested or not shown. Rows were chosen to be rich in hits. Some 3.3% of all compounds tested hit in one or more screens of this group.
SMILES,ABCG2 inh,KCC2 mod,PMI activator,ROMK mod,PMI act satM6P,ABCB1 block,KCC2 sec1,KCC2 bumet counter,KCC2 sec2,HEK counter1,KCC2 retest ouab,HEK counter2
COc1ccc(-c2csc3nc(-c4ccccc4OC)oc(=O)c23)cc1,0,-1.8,1,1,1,0,.,.,.,.,.,.
O=c1[nH]c2cc3c(cc2cc1CN(Cc1nnnn1CC1CCCO1)C1CCCCC1)OCO3 (configuration not stated),4,7.4*,0.9,-1.4,0.9,0,0.0057,?,0.025*,0.0068,0.016*,?
CCN1C/C(=C/c2ccc(N3CCOCC3)cc2)C(=O)/C(=C/c2ccc(N3CCOCC3)cc2)C1,18,-5.4*,0.9,.,1,1,0.0036*,0.0016*,0.03*,?,0.0089*,0.011
Cc1ccc(CSCCNC(=O)c2ccc(C)cc2)cc1,4,-3.8*,1,-0.9,0.9,0,0.0066,0.0047,0.024*,0.0077,0.016*,0.01
COc1ccccc1OCC#CCNC1CCCCC1C (configuration not stated),-2,0.054,1.5,0.23,1,-1,.,.,.,.,.,.
CCC(C)N(C(=O)CSc1ccc(NC(C)=O)cc1)C1CCS(=O)(=O)C1 (configuration not stated),0,-0.026,1,1,0.9,0,.,.,.,.,.,.
CC(C)CNS(=O)(=O)c1ccc(CCC(=O)NCCC2=CCCCC2)cc1,3,1.4,1,-0.44,1,0,.,.,.,.,.,.
O=C(Nc1nnc(-c2cccs2)o1)c1cc(-c2ccccc2)nc2ccccc12,1,68*,1.2,-1,1.1,-1,0.016*,0.078*,0.037,0.043*,0.061*,0.015*
COc1ccc(OCC2CCCN(Cc3nc(CC4CC4)no3)C2)cc1 (configuration not stated),2,0.3,0.9,-0.63,0.9,1,.,.,.,.,.,.
Cc1ccc(S(=O)(=O)/N=S(\C)CC2CC2(Cl)Cl)cc1 (configuration not stated),1,-0.02,0.9,1.5,1,0,.,.,.,.,.,.
COc1ccc(Cl)cc1C(=O)CSc1nc(N)cc(N)n1,1,-8.7*,1,0.58,1,0,0.0075,0.0057,0.029,0.0064,0.027,0.01
CCCCC(=O)Nc1ccccc1C(=O)N1CCOCC1,0,.,1.1,-0.32,1.1,0,.,.,.,.,.,.
Cc1nc(Nc2ncc3c(n2)CCCC3=O)nc2ccccc12,.,.,.,0.38,.,.,.,.,.,.,.,.
CN(C)c1cccc(C(=O)Nc2cccc(F)c2)c1,5,-0.28,0.6,.,0.9,1,.,.,.,.,.,.
S=C(NCc1cccnc1)Nc1ccc(Oc2ccccc2)cc1,2,-3.9*,0.9,0.1,0.9,-1,0.0065,0.0043,0.022*,0.0073,?,0.011
N#C/C(=C\c1ccc(F)cc1F)S(=O)(=O)c1ccccn1,.,0.12,.,.,.,.,.,.,.,.,.,.
CN(C)c1cc[n+](CC(=O)Nc2ccc(OC(F)F)cc2)cc1,.,0.68,.,.,.,.,.,.,.,.,.,.
Cc1cc(C(=O)OC(C(=O)Nc2ccc(C)c(Cl)c2)c2ccccc2)c(C)o1 (configuration not stated),9,0.82,0.8,0.028,0.8,0,.,.,.,.,.,.
CCC(C(=O)Nc1ccsc1C(=O)OC)c1ccccc1 (configuration not stated),2,-3.2*,1.1,0.36,1.1,1,0.009,0.0056,0.035,?,?,0.011
CCOc1ccc(CC(=O)C2C(=O)CC(C)(C)CC2=O)cc1OCC,1,-0.55,1.4,.,1.4,0,.,.,.,.,.,.
Cn1c(=O)c([N+](=O)[O-])c(NCCCn2ccnc2)c2ccccc21,.,0.2,.,.,.,.,.,.,.,.,.,.
CCSc1nnc(NC(=O)c2ccc3ccccc3n2)s1,7,36*,1,.,0.9,1,0.032*,0.12*,0.035,0.088*,0.072*,0.018*
O=C1/C(=C/c2cccs2)NC(=S)N1C1CC1,-4,43*,1.1,2.1,1.1,.,0.016*,0.089*,0.049*,0.06*,0.07*,0.033*
O=C(c1ccco1)N1CCN(c2nnc(-c3ccccc3)c3ccccc23)CC1,2,-1.7,1.1,-0.033,1.1,1,.,.,.,.,.,.
O=C(Nc1ccc2oc(-c3ccccc3)nc2c1)c1ccncc1,3,-4.5*,1,.,1,0,0.0068,0.0051,0.022*,0.0074,?,0.011
Cc1ccc(Cc2nnc3n(-c4ccccc4)nc(C(=O)c4ccccc4)n3c2=O)cc1,11,0.67,0.8,0.23,0.8,9,.,.,.,.,.,.
